{
  "source": "ChEMBL document CHEMBL1122788",
  "about": "“Quantitative relationships between alpha-adrenergic activity and binding affinity of alpha-adrenoceptor agonists and antagonists” (J Med Chem, 1984)",
  "key": {"Rattus norvegicus [1]": {"test_system": "Rattus norvegicus", "assay": "Hypertensive activity (increase in arterial pressure to 60 mmHg)) after i.v. administration to pithed rats."}, "[2]": {"molecular_target": "T1, Adrenergic receptor alpha-1 (Rattus norvegicus, UniProt P15823+P23944+P43140)", "T1 sequence (P15823 whole entry)": "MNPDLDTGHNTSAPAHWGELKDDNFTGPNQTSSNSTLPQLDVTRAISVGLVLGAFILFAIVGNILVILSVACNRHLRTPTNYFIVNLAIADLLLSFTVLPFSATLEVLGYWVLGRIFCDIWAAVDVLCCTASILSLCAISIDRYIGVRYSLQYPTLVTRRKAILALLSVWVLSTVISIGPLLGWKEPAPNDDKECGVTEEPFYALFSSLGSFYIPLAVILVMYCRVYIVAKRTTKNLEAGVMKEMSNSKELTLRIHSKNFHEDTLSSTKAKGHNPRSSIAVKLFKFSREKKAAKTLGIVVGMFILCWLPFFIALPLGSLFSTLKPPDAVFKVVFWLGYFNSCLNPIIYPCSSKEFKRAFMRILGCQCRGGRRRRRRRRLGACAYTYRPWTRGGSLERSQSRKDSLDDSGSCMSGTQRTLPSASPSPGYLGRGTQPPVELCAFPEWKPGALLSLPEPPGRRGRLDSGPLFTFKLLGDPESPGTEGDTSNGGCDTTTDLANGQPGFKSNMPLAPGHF", "T1 sequence (P23944 whole entry)": "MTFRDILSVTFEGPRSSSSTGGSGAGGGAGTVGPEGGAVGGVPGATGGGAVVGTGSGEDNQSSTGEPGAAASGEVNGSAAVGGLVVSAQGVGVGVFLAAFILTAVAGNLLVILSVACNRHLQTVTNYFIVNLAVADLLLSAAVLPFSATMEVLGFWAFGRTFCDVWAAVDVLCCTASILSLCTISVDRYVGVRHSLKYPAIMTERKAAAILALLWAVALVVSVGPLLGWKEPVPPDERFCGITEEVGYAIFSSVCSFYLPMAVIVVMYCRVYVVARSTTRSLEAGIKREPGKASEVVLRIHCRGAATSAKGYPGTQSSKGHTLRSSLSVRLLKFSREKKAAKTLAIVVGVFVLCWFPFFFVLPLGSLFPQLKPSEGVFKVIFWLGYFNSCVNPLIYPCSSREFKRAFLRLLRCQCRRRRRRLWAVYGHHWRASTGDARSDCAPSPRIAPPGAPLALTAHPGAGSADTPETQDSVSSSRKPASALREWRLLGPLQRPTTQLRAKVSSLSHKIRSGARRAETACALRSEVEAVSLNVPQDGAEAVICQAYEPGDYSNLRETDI", "T1 sequence (P43140 whole entry)": "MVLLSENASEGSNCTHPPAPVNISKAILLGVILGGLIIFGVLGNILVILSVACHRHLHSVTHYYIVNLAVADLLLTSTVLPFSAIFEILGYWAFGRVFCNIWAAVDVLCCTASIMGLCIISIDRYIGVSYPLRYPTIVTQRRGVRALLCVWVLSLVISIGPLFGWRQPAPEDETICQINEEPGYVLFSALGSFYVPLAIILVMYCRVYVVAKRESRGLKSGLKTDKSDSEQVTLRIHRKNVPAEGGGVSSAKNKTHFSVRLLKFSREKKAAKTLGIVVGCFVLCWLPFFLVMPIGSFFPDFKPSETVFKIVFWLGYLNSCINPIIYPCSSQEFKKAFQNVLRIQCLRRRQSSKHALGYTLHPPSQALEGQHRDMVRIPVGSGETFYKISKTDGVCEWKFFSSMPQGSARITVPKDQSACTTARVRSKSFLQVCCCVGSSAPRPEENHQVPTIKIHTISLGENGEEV", "assay": "Binding affinity against alpha-1 adrenergic receptor is the ability to inhibit the specific [3H]prazosin binding (0.2 nM) to rat isolated brain membranes by 50% was reported."}, "[3]": {"molecular_target": "T2, Adrenergic receptor alpha-2 (Rattus norvegicus, UniProt P22086+P19328+P22909)", "T2 sequence (P22086 whole entry)": "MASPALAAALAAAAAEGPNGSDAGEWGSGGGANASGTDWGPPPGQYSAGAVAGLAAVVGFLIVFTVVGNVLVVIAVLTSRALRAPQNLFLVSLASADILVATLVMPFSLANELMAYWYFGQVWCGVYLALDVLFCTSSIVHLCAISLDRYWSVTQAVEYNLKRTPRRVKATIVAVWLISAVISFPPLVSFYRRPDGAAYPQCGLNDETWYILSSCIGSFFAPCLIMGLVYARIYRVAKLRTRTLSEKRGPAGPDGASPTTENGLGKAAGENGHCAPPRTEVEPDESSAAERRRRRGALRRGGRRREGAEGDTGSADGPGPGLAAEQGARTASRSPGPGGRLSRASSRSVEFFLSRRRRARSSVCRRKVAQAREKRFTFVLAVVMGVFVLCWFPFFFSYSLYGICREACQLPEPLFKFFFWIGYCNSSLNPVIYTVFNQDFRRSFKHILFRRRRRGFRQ", "T2 sequence (P19328 whole entry)": "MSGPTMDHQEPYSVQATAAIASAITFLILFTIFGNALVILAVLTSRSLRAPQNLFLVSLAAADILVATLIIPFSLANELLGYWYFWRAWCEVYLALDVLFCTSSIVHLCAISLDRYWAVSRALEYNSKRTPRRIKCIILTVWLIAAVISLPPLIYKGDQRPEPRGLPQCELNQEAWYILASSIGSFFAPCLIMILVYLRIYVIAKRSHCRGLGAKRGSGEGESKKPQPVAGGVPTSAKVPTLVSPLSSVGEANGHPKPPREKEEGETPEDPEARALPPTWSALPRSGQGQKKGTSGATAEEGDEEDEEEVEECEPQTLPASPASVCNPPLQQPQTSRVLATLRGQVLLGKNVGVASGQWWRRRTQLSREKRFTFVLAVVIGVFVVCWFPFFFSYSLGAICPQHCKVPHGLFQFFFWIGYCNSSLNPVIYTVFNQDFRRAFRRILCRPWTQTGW", "T2 sequence (P22909 whole entry)": "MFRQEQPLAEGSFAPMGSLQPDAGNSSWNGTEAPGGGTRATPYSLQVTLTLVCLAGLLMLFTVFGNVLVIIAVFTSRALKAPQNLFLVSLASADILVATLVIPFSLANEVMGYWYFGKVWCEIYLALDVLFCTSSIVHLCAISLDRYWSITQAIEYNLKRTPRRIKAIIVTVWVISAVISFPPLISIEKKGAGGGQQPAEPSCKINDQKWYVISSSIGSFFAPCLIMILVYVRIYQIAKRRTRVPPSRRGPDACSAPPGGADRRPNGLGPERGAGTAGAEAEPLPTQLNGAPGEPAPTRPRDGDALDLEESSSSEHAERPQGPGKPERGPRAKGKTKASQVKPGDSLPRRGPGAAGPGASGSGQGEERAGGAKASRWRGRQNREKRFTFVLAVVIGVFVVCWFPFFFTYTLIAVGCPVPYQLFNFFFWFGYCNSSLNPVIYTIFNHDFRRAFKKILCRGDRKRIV", "assay": "Binding affinity against alpha-2 adrenergic receptor is the ability to inhibit the specific [3H]clonidine binding (0.4 nM) to rat isolated brain membranes by 50% was reported.", "design": "species or system Membrane", "how_it_was_run": "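Whole rat brain (minus cerebellum) from male Wistar rats (200–250 g), homogenized in ice-cold 50 mM Tris-HCl pH 7.7 and washed twice at 50000g. […] Bound ligand was collected by rapid filtration and counted. IC50 was derived by log-probit analysis.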"}, "[4]": {"molecular_target": "T2, Adrenergic receptor alpha-2", "assay": "50% inhibition of specific [3H]clonidine binding (0.4 nM) to Alpha-2 adrenergic receptors in rat isolated brain membranes", "assay_type": "cell membranes, Membrane", "how_it_was_run": "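Whole rat brain (minus cerebellum) from male Wistar rats (200–250 g), homogenized in ice-cold 50 mM Tris-HCl pH 7.7 and washed twice at 50000g. Bound ligand was collected by rapid filtration and counted. IC50 was derived by log-probit analysis.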"}, "[5]": {"molecular_target": "T2, Adrenergic receptor alpha-2", "assay": "Binding affinity against Alpha-2 adrenergic receptor is the ability to inhibit the specific [3H]clonidine binding (0.4 nM) to rat isolated brain membranes by 50% was reported; 2.5*10e-8", "assay_type": "tissue-based, Membrane"}, "Rattus norvegicus [6]": {"test_system": "Rattus norvegicus", "assay": "Hypotensive activity (25% decrease in arterial pressure) after i.v. administration to anesthetized normotensive rats."}, "[7]": {"molecular_target": "T1, Adrenergic receptor alpha-1", "assay": "Binding affinity against alpha-1 adrenergic receptor is the ability to inhibit the specific [3H]-prazosin binding (0.2 nM) to rat isolated brain membranes by 50% was reported; 5*10e-4", "assay_type": "tissue-based, Membrane", "how_it_was_run": "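Brain membranes were prepared from male Wistar rats (200–250 g, cerebellum removed) in ice-cold 50 mmol/L Tris-HCl, pH 7.7, with two 50000g spins, and used at 1 mg/mL protein (Lowry). […] Bound label was collected by vacuum filtration and counted. IC50 came from log probit analysis.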"}, "[8]": {"molecular_target": "T1, Adrenergic receptor alpha-1", "assay": "Binding affinity against alpha-1 adrenergic receptor is the ability to inhibit the specific [3H]prazosin binding (0.2 nM) to rat isolated brain membranes by 50% was reported; 5.8*10e-7", "assay_type": "tissue-based, Membrane", "how_it_was_run": "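Whole rat brain (minus cerebellum) from male Wistar rats (200–250 g), homogenized in ice-cold 50 mM Tris-HCl pH 7.7 and washed twice at 50000g. […] Bound ligand was collected by filtration and counted. IC50 was derived by log-probit analysis.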"}, "[9]": {"assay": "Apparent partion coefficient of compound was evaluated in octanol/buffer at pH of 7.4 at 37 degree Centigrade", "assay_type": "physicochemical", "conditions": "pH 7.4"}},
  "note": "Where a name gives a salt, the structure may show the parent alone.",
  "data": [
    {"smiles": "Oc1ccc(NC2=NCCN2)cc1O", "values": [
      {"measurement": "pC60", "setting": "Rattus norvegicus [1]", "value": 2.44, "unit": "uM kg-1"},
      {"measurement": "IC50", "setting": "[2]", "value": 5.1, "unit": "µM"},
      {"measurement": "IC50", "setting": "[3]", "value": 14, "unit": "nM"}
    ]},
    {"smiles": "N=C(N)N/N=C/c1c(Cl)cccc1Cl", "note": "[GUANABENZ]", "values": [
      {"measurement": "IC50", "setting": "[4]", "value": 1.7, "unit": "nM"},
      {"measurement": "pC60", "setting": "Rattus norvegicus [1]", "value": 0.93, "unit": "uM kg-1"}
    ]},
    {"smiles": "CCCN(CCC)C1CCc2cc(O)c(O)cc2C1", "note": "(stereo not drawn)", "values": [
      {"measurement": "IC50", "setting": "[4]", "value": 87, "unit": "nM"},
      {"measurement": "pC60", "setting": "Rattus norvegicus [1]", "value": 0.36, "unit": "uM kg-1"},
      {"measurement": "IC50", "setting": "[2]", "value": 24, "unit": "µM"}
    ]},
    {"smiles": "C=CCN1CCc2nc(N)sc2CC1", "note": "[TALIPEXOLE]", "values": [
      {"measurement": "IC50", "setting": "[5]", "value": 25, "unit": "nM"},
      {"measurement": "pC60", "setting": "Rattus norvegicus [1]", "value": 0.69, "unit": "uM kg-1"},
      {"measurement": "pC25", "setting": "Rattus norvegicus [6]", "value": 1.43, "unit": "uM kg-1"},
      {"measurement": "IC50", "setting": "[7]", "value": 500, "unit": "µM"}
    ]},
    {"smiles": "Cc1cc(C(C)(C)C)cc(C)c1CC1=NCCN1", "note": "[XYLOMETAZOLINE]", "values": [
      {"measurement": "pC60", "setting": "Rattus norvegicus [1]", "value": 1.12, "unit": "uM kg-1"},
      {"measurement": "IC50", "setting": "[8]", "value": 580, "unit": "nM"},
      {"measurement": "pC25", "setting": "Rattus norvegicus [6]", "value": 0.26, "unit": "uM kg-1"}
    ]},
    {"smiles": "CN(C)C1CCc2c(ccc(O)c2O)C1", "note": "(stereo not drawn)", "values": [
      {"measurement": "IC50", "setting": "[4]", "value": 17, "unit": "nM"},
      {"measurement": "pC60", "setting": "Rattus norvegicus [1]", "value": 1.2, "unit": "uM kg-1"},
      {"measurement": "IC50", "setting": "[2]", "value": 39, "unit": "µM"}
    ]},
    {"smiles": "Cc1cc(C(C)(C)C)c(O)c(C)c1CC1=NCCN1", "note": "[OXYMETAZOLINE]", "values": [
      {"measurement": "pC60", "setting": "Rattus norvegicus [1]", "value": 2.24, "unit": "uM kg-1"},
      {"measurement": "logD", "setting": "[9]", "value": -0.32}
    ]},
    {"smiles": "c1ccc2c(CC3=NCCN3)cccc2c1", "note": "[NAPHAZOLINE]", "values": [
      {"measurement": "pC60", "setting": "Rattus norvegicus [1]", "value": 1.83, "unit": "uM kg-1"},
      {"measurement": "pC25", "setting": "Rattus norvegicus [6]", "value": 0.95, "unit": "uM kg-1"}
    ]},
    {"smiles": "CNCC(O)c1cccc(NS(C)(=O)=O)c1", "note": "(stereo not drawn) [AMIDEPHRINE MESYLATE]", "values": [
      {"measurement": "IC50", "setting": "[4]", "value": 1900, "unit": "nM"},
      {"measurement": "pC60", "setting": "Rattus norvegicus [1]", "value": 1.36, "unit": "uM kg-1"},
      {"measurement": "IC50", "setting": "[2]", "value": 40, "unit": "µM"}
    ]},
    {"smiles": "COc1ccc(OC)c(C(O)C(C)N)c1", "note": "(stereo not drawn) [METHOXAMINE]", "values": [
      {"measurement": "IC50", "setting": "[4]", "value": 3600, "unit": "nM"},
      {"measurement": "pC60", "setting": "Rattus norvegicus [1]", "value": 0.75, "unit": "uM kg-1"},
      {"measurement": "IC50", "setting": "[2]", "value": 170, "unit": "µM"}
    ]}
  ]
}
